Compound activity from PubChem.
Only some compounds are listed: those with a hit (about 9.6% of all), similar ones and a draw of the others.
Ba/F3 V617F tox: reduce viability of Ba/F3 cells dependent on JAK2V617F. Ba/F3 EpoR-JAK2V617F viability, ATP luminescence. inhibition, % at 5.6 µM. hit rate 1.1% among 220,000. AID 1446;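 active = inhibition above the campaign mean plus 3 SD over all tested compounds, cut at about 24% in these data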;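 note: cytokine-independent growth of Ba/F3 cells driven by EpoR plus mutant JAK2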
b-catenin transl: alters nuclear translocation of beta-catenin in HeLa cells. AID 1665. nuclear translocation activity, % at 5 µM. immunofluorescence imaging. hit rate 0.3% among 190,000;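 active = nuclear translocation activity above 50% at 5 µM, with a well cell count of 50 or more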;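 note: per-cell ratio of nuclear to cytoplasmic median beta-catenin stain intensity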
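Test system: human HeLa cells, endogenous beta-catenin. Times: 24 h compound exposure, 37°C. Measured by: beta-catenin immunofluorescence imaging with DAPI.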
BaF3 tox: reduces parental Ba/F3 cell viability, JAK2V617F counter-screen | CellTiter-Glo ATP luminescence | inhibition, % at 5.6 µM | hit rate 1.1% among 220,000;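 active = inhibition above a per-campaign cutoff, the mean inhibition of all tested compounds plus 3 SD, cut at about 27% in these data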
L major viab: inhibitors of Leishmania major promastigote growth | inhibition, % at 10 µM | Leishmania major promastigotes, resazurin fluorescence viability | hit rate 9% among 200,000; in the data active = inhibition above about 50%;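 note: promastigotes grown with compound for 44 hours at 28 °C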
APP transl inh: APP translation inhibition; SH-SY5Y APP 5'UTR-luciferase reporter, luminescence; inhibition, % at 2 µM; hit rate 0.82% among 190,000; AID 1285;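 active = inhibition above a set limit, derived from the sample mean plus 3 SD, cut at about 45% in these data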
MT stabilizer: stabilizes microtubules in HeLa cells. HeLa tubulin immunostaining HCS, 24 h; share of cells brighter than vehicle mean+2SD. % tubulin-high responders, % at 10 µM. hit rate 0.83% among 200,000. AID 2205;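 active = plate Z-score above 3 for both tubulin-high and condensed-nucleus cell shares, with cell loss under 80%, at 10 µM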;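 note: anti alpha tubulin signal scored within the nucleus-defined area of each cell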
Of the large screens only hits and unclear results are named; the others gave an inactive call.

Cc1ccc[n+](CC(=O)c2ccc(-c3ccccc3)cc2)c1	L major viab 100.2
O=C(Nc1cccc(NC(=O)c2cccs2)c1)c1ccco1	L major viab 71.8
Cc1cccc(NC(=S)N(CCCN2CCOCC2)Cc2cn(C)c3ccccc23)c1	L major viab 89.6
CCOc1cc(C)nc(NCc2ccccc2)n1	L major viab 65 (no result: b-catenin transl)
NS(=O)(=O)c1ccc(NS(=O)(=O)c2ccc(NC(=S)Nc3ccccc3)cc2)cc1	none
CCN(CC)S(=O)(=O)c1cc(C(=O)OCC(=O)Nc2ccc(-c3nc4ccc(C)cc4s3)cc2)ccc1F	none
CSC1=NC(C)(C)C=C(/C=C/c2ccc(Cl)cc2Cl)N1	L major viab 71.7
Cn1c(SCC(=O)Nc2cccc(S(=O)(=O)NC3=NCCCCC3)c2)nnc1-c1ccncc1	none
CCOc1cccc(OCCOCCN(C)Cc2ccccc2)c1	L major viab 79.5
CCOc1ccc(C(=O)Nc2sc3c(c2C(=O)OC)CC(C)(C)NC3(C)C)cc1	L major viab 94
c1ccc(Cn2nnnc2C(c2ccccc2)N2CCN(c3nc4ccccc4s3)CC2)cc1 (configuration not stated)	L major viab 100
Cc1cc(C(=O)CCl)c(C)n1-c1c(C)n(C)n(-c2ccccc2)c1=O	L major viab 66.6
NC(=O)COC(=O)c1cccc(S(=O)(=O)N2CCN(c3ccc(F)cc3)CC2)c1	none
COc1ccc(CN=Cc2[nH]c3ccc(Br)c(Cl)c3c2O)cc1	L major viab 99
CN(C)N1C(N)=C(C#N)C(c2cccc3ccccc23)C2=C1CC(c1ccccc1)CC2=O (configuration not stated)	L major viab 95.5, MT stabilizer 11.9
CCCc1nc2ccccc2c(C(=O)OC(C)C(=O)NCc2ccc3c(c2)OCO3)c1CC (configuration not stated)	none
CN1CCN(C(=O)c2ccc(CSc3ccc(Cl)cc3)cc2)CC1	L major viab 100
COc1ccccc1NC(=O)c1ccc(S(=O)(=O)N2CCCC2)cc1	none (no result: b-catenin transl)
Cn1c(=O)c(=O)n(C)c2cc(S(=O)(=O)N3CC(=O)N(CCc4ccccc4)C(=O)C3)ccc21	none (no result: L major viab, APP transl inh, MT stabilizer)
CCC(C(=O)Nc1cc(C(=O)Nc2cc(C)ccn2)ccc1Cl)c1ccccc1 (configuration not stated)	L major viab 81
Cc1ccc(SCC(=O)Nc2cccc(-c3nnc(-c4ccco4)o3)c2)cc1	none
CC1(C)N=C(N)NC(Nc2ccccc2)=N1	Ba/F3 V617F tox 94, BaF3 tox 98
O=C(CSc1n[nH]c(-c2cccs2)n1)N1CCCc2ccccc21	none
O=C(NCc1cccnc1)/C(=C/c1ccc(-c2ccc(Cl)cc2)o1)S(=O)(=O)c1ccccc1	L major viab 101 (no result: b-catenin transl)
Cc1cc(C)c2c(CCl)cc(=O)oc2c1	APP transl inh 94 (no result: L major viab, MT stabilizer)
Cn1c(NCc2c(O)ccc3ccccc23)nc2ccccc21	L major viab 100 (no result: b-catenin transl)
Cc1cc(C)c(S(=O)(=O)/N=C2/C=C(Sc3ncn[nH]3)C(=O)c3ccccc32)cc1C	Ba/F3 V617F tox 41, L major viab 100, APP transl inh 89
CCNC(=S)Nc1ccc(Cl)c(C(F)(F)F)c1	L major viab 75.7
CCCN1CCN(C(c2cc3cc(OCC)ccc3[nH]c2=O)c2nnnn2C2CCCCC2)CC1 (configuration not stated)	none
CCC(=O)N1CCc2cc(S(=O)(=O)CCC(=O)Nc3cccc(C)n3)ccc21	L major viab 55.7
COc1ccc(S(=O)(=O)NN(C)c2nc(C(F)(F)F)nc3ccccc23)cc1	MT stabilizer 25
CCC(=O)NC(c1ccccc1)c1c(OC(C)=O)ccc2ccccc12 (configuration not stated)	none
CCN(CC)S(=O)(=O)c1cc(C(=O)OC)ccc1Cl	none
O=C(N/N=C/c1ccc(Br)cc1)c1ccc(Br)o1	none
